# Measurements reported in ChEMBL document CHEMBL4351015, “Design, synthesis and biological evaluation of 3-(imidazo[1,2-a]pyrazin-3-ylethynyl)-2-methylbenzamides as potent and selective pan-tropomyosin receptor kinase (TRK) inhibitors” (Eur J Med Chem, 2019).
# Calls of active or inactive are those of the source. The calls are words filed in the database; no cut-off is given here.
# How the values were obtained:
# [1] = biological target: Tyrosine-protein kinase ABL1 (Homo sapiens, UniProt P00519); assay: Inhibition of recombinant full length human His-tagged ABL1 expressed in baculovirus infected insect cells using tyr 02 as substrate incubated for 2 hr by Z'-Lyte assay
# [2] = biological target: T1, BDNF/NT-3 growth factors receptor (Homo sapiens, UniProt Q16620); assay: Inhibition of recombinant human His-tagged TrkB catalytic domain (526 to 838 residues) expressed in baculovirus expression system using tyr 01 as substrate incubated for 1 hr by Z'-Lyte assay
# Target sequence in this assay (Q16620 whole entry, the tested form may be a part): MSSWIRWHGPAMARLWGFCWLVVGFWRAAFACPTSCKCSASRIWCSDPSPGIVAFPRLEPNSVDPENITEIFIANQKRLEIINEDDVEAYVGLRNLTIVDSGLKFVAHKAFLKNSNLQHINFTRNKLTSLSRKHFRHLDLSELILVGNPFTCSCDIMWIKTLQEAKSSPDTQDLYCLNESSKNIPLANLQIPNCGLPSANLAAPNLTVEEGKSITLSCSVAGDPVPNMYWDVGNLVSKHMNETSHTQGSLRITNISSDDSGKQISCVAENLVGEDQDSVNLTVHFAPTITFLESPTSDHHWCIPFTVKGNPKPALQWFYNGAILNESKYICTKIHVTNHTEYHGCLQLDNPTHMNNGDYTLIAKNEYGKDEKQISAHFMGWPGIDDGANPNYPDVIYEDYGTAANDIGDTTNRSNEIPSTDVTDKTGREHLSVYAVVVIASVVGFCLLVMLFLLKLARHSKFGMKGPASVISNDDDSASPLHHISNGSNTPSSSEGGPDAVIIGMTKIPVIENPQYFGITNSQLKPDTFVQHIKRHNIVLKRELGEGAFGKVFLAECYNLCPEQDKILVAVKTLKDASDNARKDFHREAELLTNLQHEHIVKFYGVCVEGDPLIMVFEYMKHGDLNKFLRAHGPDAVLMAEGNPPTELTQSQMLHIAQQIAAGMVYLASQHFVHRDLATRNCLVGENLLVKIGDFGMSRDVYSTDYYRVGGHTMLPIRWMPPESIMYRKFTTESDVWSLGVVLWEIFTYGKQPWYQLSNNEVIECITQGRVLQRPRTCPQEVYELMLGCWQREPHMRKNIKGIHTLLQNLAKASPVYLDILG
# [3] = biological target: High affinity nerve growth factor receptor (Homo sapiens, UniProt P04629); assay: Inhibition of recombinant human His-tagged TrkA catalytic domain (441 to 796 residues) expressed in baculovirus expression system using tyr 01 as substrate incubated for 1 hr by Z'-Lyte assay
# SH-SY5Y [4] = assay: Antiproliferative activity against human SH-SY5Y cells transfected with TrkB (unknown origin) assessed as reduction in cell viability incubated for 72 hrs by CCK8 assay; type: functional, cell-based
# Procedure, shortened: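 SH-SY5Y-TrkB cells (SH-SY5Y stably transfected with pRP-TrkB, kept under 0.5 µg/ml puromycin in 1:1 MEM/F-12 with 10% FBS) seeded at 1500-3000/well, left overnight. Compounds 0.000457–3 µM were then added with or without BDNF 10 ng/ml for 72 h. Read-out by CCK8. IC50 came from concentration-response curve fitting, reported as mean ± SD from at least three independent experiments.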
# SH-SY5Y [5] = assay: Neurotoxicity in human SH-SY5Y cells assessed as reduction in cell viability incubated for 72 hrs by CCK8 assay; type: toxicity, cell-based
# SH-SY5Y [6] = assay: Inhibition of cell migration in human SH-SY5Y cells transfected with TrkB (unknown origin) assessed as reduction in BDNF-induced wound closure at 8 nM incubated for 24 hrs by bright field microscopy relative to control; type: functional
# Procedure, shortened: (§1)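 SH-SY5Y-TrkB monolayers were grown to near confluence and scratched with a pipette tip, then washed with PBS. Cells were incubated 24 h in MEM/F-12 with 2% FBS, with or without BDNF 10 ng/mL and with compound. Three random fields were imaged by bright-field microscopy and % wound closure was measured. Run three times, each in triplicate.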
# [7] = Drug concentration in Sprague-Dawley rat brain at 25 mg/kg, po administered via gavage incubated for 8 hrs by LC/MS-MS analysis; type: ADME, organism-based; conditions: read-out: Ct
# [8] = Ratio of drug concentration in brain to blood of Sprague-Dawley rat at 25 mg/kg, po administered via gavage incubated for 2 hrs by LC/MS-MS analysis; type: ADME, organism-based; conditions: brain and blood, read-out: BBR
# [9] = biological target: T1, BDNF/NT-3 growth factors receptor; assay: Inhibition of BDNF-induced TrkB (unknown origin) activation transfected in human SH-SY5Y cells assessed as decrease in Erk phosphorylation incubated for 6 hrs followed by BDNF addition further incubated for 30 mins by Western blot analysis; type: cell-based
# Procedure, shortened: (§2)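 SH-SY5Y-TrkB stable transfectants were pretreated with 0–2.0 µM compound for 6 h, then given BDNF 10 ng/mL or none for 30 min. Lysates were run on 8–12% SDS-PAGE, blotted to PVDF and blocked in 5% BSA. Primary antibodies were applied overnight at 4 °C, then HRP secondary, with ECL detection. Phospho and total TrkB, PLC-γ1, Akt (Ser473, Thr308) and Erk were probed, with GAPDH as control.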
# Target sequence in this assay (Q16620 32-822 limits assumed): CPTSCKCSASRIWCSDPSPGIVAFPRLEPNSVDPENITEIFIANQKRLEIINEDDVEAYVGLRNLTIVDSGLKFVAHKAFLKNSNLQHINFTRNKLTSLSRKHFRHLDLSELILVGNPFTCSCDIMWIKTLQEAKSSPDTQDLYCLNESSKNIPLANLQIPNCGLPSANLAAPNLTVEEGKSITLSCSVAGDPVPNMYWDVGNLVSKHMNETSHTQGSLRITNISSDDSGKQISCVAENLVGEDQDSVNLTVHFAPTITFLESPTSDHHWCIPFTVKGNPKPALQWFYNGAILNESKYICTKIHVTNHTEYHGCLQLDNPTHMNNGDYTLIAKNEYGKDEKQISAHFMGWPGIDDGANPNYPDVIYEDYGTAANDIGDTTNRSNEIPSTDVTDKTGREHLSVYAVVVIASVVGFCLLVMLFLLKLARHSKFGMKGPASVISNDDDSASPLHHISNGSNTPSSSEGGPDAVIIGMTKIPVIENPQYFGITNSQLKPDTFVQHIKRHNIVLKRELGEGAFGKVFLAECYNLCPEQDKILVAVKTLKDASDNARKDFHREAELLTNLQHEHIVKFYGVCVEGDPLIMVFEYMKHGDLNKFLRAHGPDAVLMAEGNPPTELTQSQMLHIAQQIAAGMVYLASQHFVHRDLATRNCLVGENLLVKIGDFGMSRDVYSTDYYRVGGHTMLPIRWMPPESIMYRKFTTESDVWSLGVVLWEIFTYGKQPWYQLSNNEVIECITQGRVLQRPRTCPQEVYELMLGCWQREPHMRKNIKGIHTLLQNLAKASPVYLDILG
# [10] = Drug concentration in Sprague-Dawley rat brain at 25 mg/kg, po administered via gavage incubated for 2 hrs by LC/MS-MS analysis; type: ADME, organism-based; conditions: read-out: Ct
# SH-SY5Y [11] = assay: Inhibition of BDNF-induced cell migration in human SH-SY5Y cells transfected with TrkB (unknown origin) at 8 nM incubated for 24 hrs by crystal violet staining microscopy based transwell assay relative to control; type: functional
# Procedure, shortened: (§3)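 Transwell migration: 1.5 X 10⁶ SH-SY5Y-TrkB cells in FBS-free medium containing 0, 8, 40 or 200 nM compound went in the top chamber. The bottom chamber held complete medium with or without BDNF 10 ng/mL. After 24 h at 37 °C, cells were methanol-fixed and stained with 0.25% crystal violet, and non-migrated cells were removed. Cells were counted in six random fields at 200X; mean of three independent experiments.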
# [12] = Plasma concentration in Sprague-Dawley rat at 25 mg/kg, po administered via gavage incubated for 8 hrs by LC/MS-MS analysis; type: ADME, organism-based
# SH-SY5Y [13] = assay: Inhibition of BDNF-induced cell migration in human SH-SY5Y cells transfected with TrkB (unknown origin) at 40 nM incubated for 24 hrs by crystal violet staining microscopy based transwell assay relative to control; type: functional; procedure, shortened: as §3
# SH-SY5Y [14] = assay: Inhibition of BDNF-induced cell invasion in human SH-SY5Y cells transfected with TrkB (unknown origin) at 200 nM incubated for 24 hrs by crystal violet staining microscopy-based matrigel assay relative to control; type: functional
# Procedure, shortened: (§4)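 Invasion through Matrigel chambers: 1.5 X 10⁶ SH-SY5Y-TrkB cells in FBS-free medium with 0, 8, 40 or 200 nM compound were placed on top. Complete medium with or without BDNF 10 ng/mL went below. After 24 h at 37 °C, cells were fixed in methanol and stained with 0.25% crystal violet, and top-surface cells were removed. Six random fields were counted at 200X; mean of three independent experiments.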
# [15] = biological target: T1, BDNF/NT-3 growth factors receptor; assay: Inhibition of TrkB (unknown origin) transfected in human SH-SY5Y cells assessed as decrease in BDNF-induced TrkB phosphorylation incubated for 6 hrs followed by BDNF addition further incubated for 30 mins by Western blot analysis; type: cell-based; procedure, shortened: as §2
# Target sequence in this assay (Q16620 32-822 limits assumed): as above
# [16] = Ratio of drug concentration in brain to blood of Sprague-Dawley rat at 25 mg/kg, po administered via gavage incubated for 0.5 hrs by LC/MS-MS analysis; type: ADME, organism-based; conditions: brain and blood, read-out: BBR
# [17] = biological target: T1, BDNF/NT-3 growth factors receptor; assay: Inhibition of BDNF-induced TrkB (unknown origin) activation transfected in human SH-SY5Y cells assessed as decrease in Akt phosphorylation at Thr308 residue incubated for 6 hrs followed by BDNF addition further incubated for 30 mins by Western blot analysis; type: cell-based; procedure, shortened: as §2
# Target sequence in this assay (Q16620 32-822 limits assumed): as above
# [18] = Effect on ERK phosphorylation in BDNF-induced human SH-SY5Y cells up to 2 uM preincubated for 6 hrs followed by BDNF addition and measured after 30 mins by Western blot analysis; type: cell-based; conditions: 0.5 h
# [19] = biological target: RAC-alpha serine/threonine-protein kinase (Homo sapiens, UniProt P31749); assay: Effect on ATK phosphorylation in BDNF-induced human SH-SY5Y cells up to 2 uM preincubated for 6 hrs followed by BDNF addition and measured after 30 mins by Western blot analysis; type: cell-based; conditions: 0.5 h
# SH-SY5Y [20] = assay: Inhibition of BDNF-induced cell invasion in human SH-SY5Y cells transfected with TrkB (unknown origin) incubated for 24 hrs by crystal violet staining microscopy-based matrigel assay; type: functional; procedure, shortened: as §4
# SH-SY5Y [21] = assay: Inhibition of BDNF-induced cell invasion in human SH-SY5Y cells transfected with TrkB (unknown origin) at 8 nM incubated for 24 hrs by crystal violet staining microscopy-based matrigel assay relative to control; type: functional; procedure, shortened: as §4
# [22] = biological target: T1, BDNF/NT-3 growth factors receptor; assay: Inhibition of BDNF-induced TrkB (unknown origin) activation transfected in human SH-SY5Y cells assessed as decrease in PLCgamma1 phosphorylation incubated for 6 hrs followed by BDNF addition further incubated for 30 mins by Western blot analysis; type: cell-based; procedure, shortened: as §2
# Target sequence in this assay (Q16620 32-822 limits assumed): as above
# [23] = Plasma concentration in Sprague-Dawley rat at 25 mg/kg, po administered via gavage incubated for 0.5 hrs by LC/MS-MS analysis; type: ADME, organism-based
# [24] = Drug concentration in Sprague-Dawley rat brain at 25 mg/kg, po administered via gavage incubated for 0.5 hrs by LC/MS-MS analysis; type: ADME, organism-based; conditions: read-out: Ct
# SH-SY5Y [25] = assay: Inhibition of BDNF-induced cell migration in human SH-SY5Y cells transfected with TrkB (unknown origin) at 200 nM incubated for 24 hrs by crystal violet staining microscopy based transwell assay relative to control; type: functional; procedure, shortened: as §3
# [26] = biological target: NT-3 growth factor receptor (Homo sapiens, UniProt Q16288); assay: Inhibition of recombinant human His-tagged TrkC cytoplasmic domain (510 to 825 residues) expressed in baculovirus using tyr 01 as substrate incubated for 1 hr by Z'-Lyte assay
# [27] = Plasma concentration in Sprague-Dawley rat at 25 mg/kg, po administered via gavage incubated for 2 hrs by LC/MS-MS analysis; type: ADME, organism-based
# SH-SY5Y [28] = assay: Inhibition of BDNF-induced cell migration in human SH-SY5Y cells transfected with TrkB (unknown origin) incubated for 24 hrs by crystal violet staining microscopy based transwell assay; type: functional; procedure, shortened: as §3
# SH-SY5Y [29] = assay: Inhibition of cell migration in human SH-SY5Y cells transfected with TrkB (unknown origin) assessed as reduction in BDNF-induced wound closure at 40 nM incubated for 24 hrs by bright field microscopy relative to control; type: functional; procedure, shortened: as §1
# [30] = biological target: T1, BDNF/NT-3 growth factors receptor; assay: Inhibition of TrkB (unknown origin) transfected in human SH-SY5Y cells assessed as decrease in BDNF-induced TrkB phosphorylation at >=16 nM incubated for 6 hrs followed by BDNF addition further incubated for 30 mins by Western blot analysis; type: cell-based; procedure, shortened: as §2
# Target sequence in this assay (Q16620 32-822 limits assumed): as above
# SH-SY5Y [31] = assay: Inhibition of BDNF-induced cell invasion in human SH-SY5Y cells transfected with TrkB (unknown origin) at 40 nM incubated for 24 hrs by crystal violet staining microscopy-based matrigel assay relative to control; type: functional; procedure, shortened: as §4
# SH-SY5Y [32] = assay: Inhibition of cell migration in human SH-SY5Y cells transfected with TrkB (unknown origin) assessed as reduction in BDNF-induced wound closure at 200 nM incubated for 24 hrs by bright field microscopy relative to control; type: functional; procedure, shortened: as §1
# [33] = Ratio of drug concentration in brain to blood of Sprague-Dawley rat at 25 mg/kg, po administered via gavage incubated for 8 hrs by LC/MS-MS analysis; type: ADME, organism-based; conditions: brain and blood, read-out: BBR
# Chain of Tyrosine-protein kinase ABL1 (P00519 whole entry, the tested form may be a part): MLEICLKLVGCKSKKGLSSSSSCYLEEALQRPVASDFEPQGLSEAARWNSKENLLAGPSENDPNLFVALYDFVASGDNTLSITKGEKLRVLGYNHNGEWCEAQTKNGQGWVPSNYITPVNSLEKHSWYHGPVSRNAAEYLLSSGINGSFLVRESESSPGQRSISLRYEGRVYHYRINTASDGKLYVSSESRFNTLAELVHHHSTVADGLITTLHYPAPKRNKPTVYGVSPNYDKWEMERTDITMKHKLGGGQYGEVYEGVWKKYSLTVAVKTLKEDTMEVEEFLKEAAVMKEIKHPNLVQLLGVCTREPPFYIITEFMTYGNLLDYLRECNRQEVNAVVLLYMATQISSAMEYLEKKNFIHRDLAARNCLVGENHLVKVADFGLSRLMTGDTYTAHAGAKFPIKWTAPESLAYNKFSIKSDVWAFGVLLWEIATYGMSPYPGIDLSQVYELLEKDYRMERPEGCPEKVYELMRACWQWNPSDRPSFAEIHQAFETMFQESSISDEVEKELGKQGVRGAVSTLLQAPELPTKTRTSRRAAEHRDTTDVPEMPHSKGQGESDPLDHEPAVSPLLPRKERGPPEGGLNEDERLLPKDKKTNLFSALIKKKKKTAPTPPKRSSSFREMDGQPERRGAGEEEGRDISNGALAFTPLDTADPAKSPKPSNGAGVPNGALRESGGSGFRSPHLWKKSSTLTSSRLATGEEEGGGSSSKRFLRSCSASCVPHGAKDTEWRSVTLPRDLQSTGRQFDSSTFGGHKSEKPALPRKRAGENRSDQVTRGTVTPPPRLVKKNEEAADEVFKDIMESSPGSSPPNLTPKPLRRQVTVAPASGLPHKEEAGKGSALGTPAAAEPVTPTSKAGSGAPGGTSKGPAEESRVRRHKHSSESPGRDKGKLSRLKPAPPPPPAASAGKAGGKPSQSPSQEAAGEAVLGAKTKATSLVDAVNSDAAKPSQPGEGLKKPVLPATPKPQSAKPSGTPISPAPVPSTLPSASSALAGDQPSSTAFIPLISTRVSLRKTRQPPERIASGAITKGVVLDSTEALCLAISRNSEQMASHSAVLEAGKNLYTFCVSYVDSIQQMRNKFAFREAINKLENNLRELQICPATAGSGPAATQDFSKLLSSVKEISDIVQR
# Chain of High affinity nerve growth factor receptor (P04629 whole entry, the tested form may be a part): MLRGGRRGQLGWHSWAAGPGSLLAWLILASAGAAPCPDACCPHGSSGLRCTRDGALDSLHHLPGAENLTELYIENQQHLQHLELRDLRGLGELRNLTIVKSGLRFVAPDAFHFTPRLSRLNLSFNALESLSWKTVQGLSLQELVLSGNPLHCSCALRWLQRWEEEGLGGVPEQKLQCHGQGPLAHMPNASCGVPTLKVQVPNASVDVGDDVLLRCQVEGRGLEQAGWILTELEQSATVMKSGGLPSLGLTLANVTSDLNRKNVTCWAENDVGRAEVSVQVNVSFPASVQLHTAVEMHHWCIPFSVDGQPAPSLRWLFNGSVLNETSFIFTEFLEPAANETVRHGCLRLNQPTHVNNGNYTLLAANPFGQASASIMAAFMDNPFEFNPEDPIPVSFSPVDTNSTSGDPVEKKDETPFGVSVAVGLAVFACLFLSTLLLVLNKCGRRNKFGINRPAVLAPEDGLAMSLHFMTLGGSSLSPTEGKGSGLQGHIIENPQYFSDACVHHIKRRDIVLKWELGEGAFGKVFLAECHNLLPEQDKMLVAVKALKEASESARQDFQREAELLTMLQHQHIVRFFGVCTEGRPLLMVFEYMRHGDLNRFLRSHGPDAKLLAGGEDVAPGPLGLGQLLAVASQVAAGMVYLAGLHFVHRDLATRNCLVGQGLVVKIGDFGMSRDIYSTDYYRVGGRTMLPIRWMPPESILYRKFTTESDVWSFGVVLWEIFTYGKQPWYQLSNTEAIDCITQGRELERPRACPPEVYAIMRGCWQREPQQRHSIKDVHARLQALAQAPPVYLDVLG
# Chain of RAC-alpha serine/threonine-protein kinase (P31749 whole entry): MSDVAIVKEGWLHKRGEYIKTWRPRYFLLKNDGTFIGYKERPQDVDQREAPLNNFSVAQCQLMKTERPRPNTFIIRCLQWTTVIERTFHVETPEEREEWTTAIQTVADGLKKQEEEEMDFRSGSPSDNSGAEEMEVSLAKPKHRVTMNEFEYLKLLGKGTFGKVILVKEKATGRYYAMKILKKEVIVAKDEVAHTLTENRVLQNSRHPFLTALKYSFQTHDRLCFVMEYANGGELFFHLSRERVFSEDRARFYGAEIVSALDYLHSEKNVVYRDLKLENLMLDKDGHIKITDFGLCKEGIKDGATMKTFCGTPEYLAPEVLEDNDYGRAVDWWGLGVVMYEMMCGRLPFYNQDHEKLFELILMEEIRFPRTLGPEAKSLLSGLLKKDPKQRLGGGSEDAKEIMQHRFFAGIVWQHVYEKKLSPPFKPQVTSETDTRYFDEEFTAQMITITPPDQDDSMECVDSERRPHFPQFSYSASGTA
# Chain of NT-3 growth factor receptor (Q16288 whole entry, the tested form may be a part): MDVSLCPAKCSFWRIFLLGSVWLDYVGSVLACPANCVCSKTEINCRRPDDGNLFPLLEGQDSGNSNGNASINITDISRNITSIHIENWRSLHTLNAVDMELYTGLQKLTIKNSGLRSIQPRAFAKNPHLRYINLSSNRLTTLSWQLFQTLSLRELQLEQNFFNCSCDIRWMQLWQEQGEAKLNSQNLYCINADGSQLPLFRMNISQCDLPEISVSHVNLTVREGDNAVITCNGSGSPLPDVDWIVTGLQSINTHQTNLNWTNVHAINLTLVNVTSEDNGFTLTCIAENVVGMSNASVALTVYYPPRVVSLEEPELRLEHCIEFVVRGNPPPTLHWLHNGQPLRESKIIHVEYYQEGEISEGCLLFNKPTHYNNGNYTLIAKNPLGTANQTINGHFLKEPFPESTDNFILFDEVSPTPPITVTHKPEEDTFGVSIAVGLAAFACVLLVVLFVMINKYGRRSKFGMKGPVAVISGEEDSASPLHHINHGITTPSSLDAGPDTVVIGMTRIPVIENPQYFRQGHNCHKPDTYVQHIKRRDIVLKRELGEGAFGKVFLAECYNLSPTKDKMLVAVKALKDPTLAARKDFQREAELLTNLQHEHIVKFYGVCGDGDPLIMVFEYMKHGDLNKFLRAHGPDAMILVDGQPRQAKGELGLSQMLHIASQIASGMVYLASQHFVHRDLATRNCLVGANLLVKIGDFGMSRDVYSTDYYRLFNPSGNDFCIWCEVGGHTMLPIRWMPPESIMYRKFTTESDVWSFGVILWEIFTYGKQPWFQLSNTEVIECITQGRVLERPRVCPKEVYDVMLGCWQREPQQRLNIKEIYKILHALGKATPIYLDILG
structure (smiles),measurement,setting,value
COc1c(C#Cc2cnc3cnccn23)cccc1C(=O)Nc1cc(CN2CCN(C)CC2)cc(C(F)(F)F)c1,IC50,[1],> 1000 nM
same,IC50,[2],> 1000 nM
same,IC50,[3],> 1000 nM
O=C(Nc1cnn2ccc(N3CCC[C@@H]3c3cc(F)ccc3F)nc12)N1CC[C@H](O)C1 [LAROTRECTINIB],Activity,SH-SY5Y [4],Active
same,IC50,[1],> 1000 nM
same,Activity,SH-SY5Y [5],Non-Toxic
Cc1cc(CN2CCN(C)CC2)cc(NC(=O)c2cccc(C#Cc3cnc4cnc(-c5ccc(N)cc5)cn34)c2C)c1,IC50,[1],> 1000 nM
same,IC50,[2],41.3 nM
same,IC50,[3],17.4 nM
Cc1c(C#Cc2cnc3cnc(-c4ccc(N)cc4)cn23)cccc1C(=O)Nc1cc(CN2CCN(C)CC2)cc(C(C)C)c1,IC50,SH-SY5Y [4],58 nM
same,inhibition at 0.008 µM,SH-SY5Y [6],50.1%
same,concentration at 8 h,[7],0.09 ng/mL
same,IC50,[1],> 1000 nM
same,Kp at 2 h,[8],6
same,inhibition,[9],Dose-dependent effect
same,concentration at 2 h,[10],0.355 ng/mL
same,inhibition at 0.008 µM,SH-SY5Y [11],22.7%
same,concentration at 8 h,[12],6.52 ng/mL
same,inhibition at 0.04 µM,SH-SY5Y [13],53.3%
same,inhibition at 0.2 µM,SH-SY5Y [14],85.5%
same,Activity,SH-SY5Y [5],Non-Toxic
same,IC50,[2],10.5 nM
same,inhibition,[15],Dose-dependent effect
same,Kp at 0.5 h,[16],6.4
same,inhibition,[17],Dose-dependent effect
same,Activity,[18],Not Active
same,Activity,[19],Not Active
same,IC50,[3],2.65 nM
same,inhibition,SH-SY5Y [20],Dose-dependent effect
same,inhibition at 0.008 µM,SH-SY5Y [21],9.1%
same,inhibition,[22],Dose-dependent effect
same,concentration at 0.5 h,[23],7.33 ng/mL
same,concentration at 0.5 h,[24],0.078 ng/mL
same,inhibition at 0.2 µM,SH-SY5Y [25],82%
same,IC50,[26],2.95 nM
same,concentration at 2 h,[27],33.2 ng/mL
same,inhibition,SH-SY5Y [28],Dose-dependent effect
same,inhibition at 0.04 µM,SH-SY5Y [29],76.6%
same,inhibition,[30],100%
same,inhibition at 0.04 µM,SH-SY5Y [31],61.9%
same,inhibition at 0.2 µM,SH-SY5Y [32],77.5%
same,Kp at 8 h,[33],8.3
Cc1c(C#Cc2cnc3cnc(-c4ccccc4)cn23)cccc1C(=O)Nc1cc(CN2CCN(C)CC2)cc(C(F)(F)F)c1,IC50,[1],> 1000 nM
same,IC50,[2],22.7 nM
same,IC50,[3],29.2 nM
Cc1c(C#Cc2cnc3cnc(-c4ccc(N)cc4)cn23)cccc1C(=O)Nc1cc(CN2CCN(C)CC2)cc(C(C)(C)C)c1,IC50,[1],> 1000 nM
same,IC50,[2],15.6 nM
same,IC50,[3],6.4 nM
Cc1c(C#Cc2cnc3cnc(-c4ccc(N)cc4)cn23)cccc1C(=O)Nc1cc(CN2CCN(C)CC2)cc(-c2ccccc2)c1,IC50,[1],> 1000 nM
same,IC50,[2],24.2 nM
same,IC50,[3],7.34 nM
CN1CCN(Cc2cc(NC(=O)c3cccc(C#Cc4cnc5cnccn45)c3)cc(C(F)(F)F)c2)CC1,IC50,[1],33.3 nM
same,IC50,[2],43.9 nM
same,IC50,[3],41.6 nM
CCc1cc(CN2CCN(C)CC2)cc(NC(=O)c2cccc(C#Cc3cnc4cnc(-c5ccc(N)cc5)cn34)c2C)c1,IC50,[1],> 1000 nM
same,IC50,[2],9.3 nM
same,IC50,[3],3.56 nM
Cc1cc(C#Cc2cnc3cnccn23)cc(C(=O)Nc2cc(CN3CCN(C)CC3)cc(C(F)(F)F)c2)c1,IC50,[1],449 nM
same,IC50,[2],178 nM
same,IC50,[3],132 nM
